In article PMC5987874 (The Journal of General Physiology, 2018):
Changes are numbered by the printed parent chain. Read-outs that look alike come from different tables or passages of the source.

Experiments:
[1] = biological target: T1, human Hv1 H193A (H^3.71A) (Homo sapiens, UniProt Q96D96, H193A); assay: Whole-cell voltage clamp, Zn^2+ modulation of GAQ gating; format: cell-based
T1 sequence (Q96D96 1-273 H193A): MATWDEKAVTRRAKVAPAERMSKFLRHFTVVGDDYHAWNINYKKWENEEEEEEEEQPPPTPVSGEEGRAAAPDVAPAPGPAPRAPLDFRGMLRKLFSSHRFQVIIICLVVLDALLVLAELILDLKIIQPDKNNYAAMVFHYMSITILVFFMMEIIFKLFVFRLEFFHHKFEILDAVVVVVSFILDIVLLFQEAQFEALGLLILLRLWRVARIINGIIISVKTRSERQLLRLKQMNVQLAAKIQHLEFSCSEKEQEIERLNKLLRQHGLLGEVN
Method in brief: (§1)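 Whole-cell patch clamp at ~21°C. Pipette and bath (mM): ~80 TMA-MeSO3, 100 Bis-Tris, 8 HCl, pH 6.5, 310–320 mOsm. ZnCl2 was diluted into bath solution and applied by gravity superfusion, at least 2 min per change. Test step voltage was set per construct from its V0.5. G_STEP = end-of-step current/(V−V_REV). Effect = 1 − G_Zn/G_control, fitted to the Hill equation. IC50 and nH are means ± SEM from separate cells. ΔpIC50 was tested by unpaired t test, P<0.05.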

[2] = biological target: T2, human Hv1 D185H-H193A (Homo sapiens, UniProt Q96D96, D185H/H193A); assay: as above; format: cell-based
T2 sequence (Q96D96 1-273 D185H/H193A): T1 sequence (Q96D96 1-273 H193A) with D185H
Method in brief: as §1

[3] = biological target: T3, human Hv1 H140A (H^2.40A) (Homo sapiens, UniProt Q96D96, H140A); details: ref Ramsey et al., 2006; cited from earlier work
T3 sequence (Q96D96 1-273 H140A): T1 sequence (Q96D96 1-273 H193A) with H140A, A193H

[4] = biological target: T4, human Hv1 E119A-H193A (Homo sapiens, UniProt Q96D96, E119A/H193A); assay: Whole-cell voltage clamp, Zn^2+ modulation of GAQ gating; format: cell-based
T4 sequence (Q96D96 1-273 E119A/H193A): T1 sequence (Q96D96 1-273 H193A) with E119A
Method in brief: as §1

[5] = biological target: T5, human Hv1 WT (Homo sapiens, UniProt Q96D96); assay: as above; format: cell-based
T5 sequence (Q96D96 1-273): T1 sequence (Q96D96 1-273 H193A) with A193H
Method in brief: as §1

[6] = biological target: T6, human Hv1 H140A-H193A (Homo sapiens, UniProt Q96D96, H140A/H193A); assay: as above; format: cell-based
T6 sequence (Q96D96 1-273 H140A/H193A): T1 sequence (Q96D96 1-273 H193A) with H140A
Method in brief: as §1

[7] = VSTEP 100 mV, calculated as log (IC50)
[8] = read-out: IC50, fit of the mean data to a Hill function, Fig. 2C

With [Cl-].[Cl-].[Zn+2] [Zn^2+, ZnCl2] the “nH, fit of the mean data to a Hill function” value (“nH, fit of the mean data” below) ([1]; Fig. 2C) was 1.0, the “Mean ΔpIC50 = (pIC50_1 - pIC50_2)” value ([1]; H193A vs WT) was −1.37 and the Hill value ([1]; VSTEP 100 mV) was 1.04. The pIC50 [1, 7] was −4.06, the IC50 [1, 8] was 82.2 µM and the “Mean ΔpIC50 = (pIC50_1 - pIC50_2)” value ([2]; D185H-H193A vs D185H) was −0.84. The “Mean ΔpIC50 = (pIC50_1 - pIC50_2)” value ([2]; D185H-H193A vs H193A) was 0.52, the “nH, fit of the mean data” value ([2]; Fig. 4D) was 0.6 and the Hill value ([2]; VSTEP 80 mV) was 0.60. The pIC50 ([2]; VSTEP 80 mV, calculated as log (IC50)) was −4.54, the IC50 ([2]; read-out: IC50, fit of the mean data to a Hill function, Fig. 4D) was 26.7 µM and the IC50 ([2]; read-out: Mean IC50 @ VSTEP, VSTEP 80 mV, pH 6.5, mean of fits in separate cells) was 37.9 µM. For the same molecule, the “decrease of Zn^2+ potency by single mutation” value [3] was 10- to 30 fold, the “Mean ΔpIC50 = (pIC50_1 - pIC50_2)” value ([4]; E119A-H193A vs E119A) was −1.60 and the “Mean ΔpIC50 = (pIC50_1 - pIC50_2)” value ([4]; E119A-H193A vs H193A) was −0.5. For the same molecule, the “nH, fit of the mean data” value ([4]; Fig. 4A) was 0.8, the Hill value ([4]; VSTEP 100 mV) was 0.78 and the pIC50 [4, 7] was −3.56. The IC50 ([4]; read-out: IC50, fit of the mean data to a Hill function, Fig. 4A) was 274 µM, the “nH, fit of the mean data” value ([5]; Fig. 2C) was 0.8 and the Hill value ([5]; VSTEP 100 mV) was 0.81. The pIC50 [5, 7] was 5.44, the “nH, fit of the mean data” value ([6]; Fig. 2C) was 1.5 and the “Mean ΔpIC50 = (pIC50_1 - pIC50_2)” value ([6]; H140A-H193A vs H140A) was −1.65. The “Mean ΔpIC50 = (pIC50_1 - pIC50_2)” value ([6]; H140A-H193A vs H193A) was −1.30, the “Mean ΔpIC50 = (pIC50_1 - pIC50_2)” value ([6]; H140A-H193A vs WT) was −2.68 and the Hill value ([6]; VSTEP 100 mV) was 1.57. For the same molecule, the IC50 ([6]; VSTEP 100 mV) was 1700 ± 300 µM, the pIC50 [6, 7] was −2.76 and the IC50 [6, 8] was 1740 µM.
